In one series the test system is Jurkat. In words: Growth inhibition of human Jurkat cells incubated for 72 hrs by MTT assay. The class given is functional. The essentials:
(§1)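 Leukemia lines were grown in RPMI-1640; the CEM^Vbl-100 medium also contained 100 ng/mL vinblastine. Cells were seeded at 8 × 10³ per well and left 18 h at 37 °C, 5% CO2. Medium was then replaced with fresh medium holding graded compound concentrations (DMSO stocks), in triplicate, for 72 h. Viability was read by MTT, and GI50 = concentration inhibiting proliferation 50%.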

For the next series, the system named is HL-60. In words: Growth inhibition of human HL60 cells incubated for 72 hrs by MTT assay. The conditions noted are these: HL-60, 72 h. It is filed as functional. In outline:
as §1

The next series deals with RS4-11. In words: Growth inhibition of human RS4:11 cells incubated for 72 hrs by MTT assay. The class given is functional. The conditions noted are these: RS4-11, 72 h. In outline: as §1
In another series the test system is MCF7. In words: Growth inhibition of human MCF7 cells incubated for 72 hrs by MTT assay. The conditions noted are these: MCF7, 72 h. It is filed as functional.
For the next series, the system named is HeLa. Nature of the series: Growth inhibition of human HeLa cells incubated for 72 hrs by MTT assay. The class given is functional.
The next series has as its system HT-29. Nature of the series: Growth inhibition of human HT-29 cells incubated for 72 hrs by MTT assay. As to conditions: HT-29, 72 h. The class given is functional.
Series [1] can be described thus: Growth inhibition of human PBL cells incubated for 72 hrs by MTT assay. It is filed as cell-based. As to conditions: PBL cells (peripheral blood lymphocytes). The essentials: (§2)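 PBL from healthy donors were isolated on a Lymphoprep gradient, held overnight in RPMI-1640 with 10% FBS, and the non-adherent cells resuspended at 5 × 10^5 cells/mL. Proliferating cultures got 2.5 µg/mL PHA; resting cultures got none. Compound was added at several concentrations for 72 h and viability read by MTT. GI50 reported as mean ± SEM of three experiments.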

A short description of series [2]: Growth inhibition of PHA-stimulated human PBL cells incubated for 72 hrs by MTT assay. The class given is cell-based. As to conditions: PHA-stimulated PBL cells (peripheral blood lymphocytes). The essentials: as §2
For a further series, the system named is CCRF-CEM. In words: Growth inhibition of human CEM cells incubated for 72 hrs by MTT assay. The class given is functional. In outline: as §1
The nature of series [3]: Growth inhibition of multidrug-resistant human CEM/VBL100 cells incubated for 72 hrs by MTT assay. The class given is functional. The conditions noted are these: CEM/VBL100, 72 h. In outline: as §1
The target of the next series is Tubulin (Bos taurus, UniProt Q6B856+Q862L2+Q862F3). Nature of the series: Inhibition of bovine brain tubulin polymerization preincubated for 15 mins followed by GTP addition and measured for 20 mins by turbidimetry-based spectrophotometric method. In outline:
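Bovine brain tubulin (10 µM) was preincubated with varying compound concentrations in 0.8 M monosodium glutamate, pH 6.6, for 15 min at 30 °C, then cooled to 0 °C. GTP was added to 0.4 mM final and the mix warmed to 30 °C. Turbidity was followed at 350 nm. IC50 = concentration inhibiting extent of assembly 50% after 20 min.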

The target in a further series is Tubulin (Bos taurus) (UniProt Q6B856+Q862L2+Q862F3). Nature of the series: Inhibition of [3H]colchicine binding to bovine brain tubulin at 5 uM relative to control. In outline:
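Bovine brain tubulin at 1 µM was incubated with 5 µM [3H]colchicine and the test compound at 5 µM. Inhibition of colchicine binding was measured relative to a control.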

Series [4] is described as follows: Time-dependent metabolic stability in human liver microsomes at 10 uM incubated for 30 mins in presence of NADPH by HPLC analysis. The conditions noted are these: 0.5 h. The class given is ADME, Microsome. The essentials:
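Pooled mixed-gender HLMs (0.5 mg/mL) plus 1 mM NADPH in 0.1 M KH₂PO₄ pH 7.4, compound 10 μM final, 37 °C. Reaction started with microsomes after 3-min equilibration. Stopped with ice-cold acetonitrile at 0, 2, 5, 15, 30 min, then HPLC-fluorescence of supernatant. Percent remaining vs 0 min (mean ± SD, n = 3). Half-life = 0.693/k from linear regression of Ln % remaining vs time.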

Series [5] can be described thus: Metabolic stability in human liver microsomes assessed as half life at 10 uM incubated for 30 mins in presence of NADPH by HPLC analysis. The class given is ADME, Microsome. In outline:
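Compound (10 µM) was incubated at 37 °C with 0.5 mg/mL pooled HLMs and 1 mM NADPH in 0.1 M KH2PO4 pH 7.4, sampled at 0, 2, 5, 15 and 30 min. Controls without NADPH, or buffer only, ran 0 and 30 min. Parent was quantified by HPLC-fluorescence as % of the 0 min level, n = 3. t1/2 = 0.693/k, with k from regression of ln % remaining versus time.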

Series [6] can be described thus: Metabolic stability in human liver microsomes at 10 uM incubated for 15 mins in presence of NADPH and non-selective CYP inhibitor quercetin by HPLC analysis. The class given is ADME, Microsome. As to conditions: 0.25 h. In outline:
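Compound (10 µM) was incubated 0 and 15 min at 37 °C with pooled HLMs and 1 mM NADPH in 0.1 M KH2PO4 pH 7.4, with or without 100 µM quercetin. Parent remaining was measured by HPLC-fluorescence relative to 0 min; mean ± SD, n = 3.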

The nature of series [7]: Selectivity ratio of GI50 for human PBL cells to GI50 for human Jurkat cells incubated for 72 hrs by MTT assay. The essentials:
(§3)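 Leukemia cells (CEM, DND-41, Jurkat) were grown in RPMI-1640 at 8×10³ cells/well and left 18 h. Donor PBL were gradient-separated, held overnight in RPMI-1640/10% FBS, and non-adherent cells set at 5×10^5 cells/mL without PHA (resting). Both were exposed 72 h to graded concentrations, read by MTT. The ratio is PBL GI50 over leukemia GI50.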

Series [8] in a line: Stability in phosphate buffer at pH 7.4 at 10 uM incubated for 30 mins by HPLC analysis. The class given is physicochemical. The conditions noted are these: pH 7.4, 0.5 h. In outline:
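No microsomes or NADPH: compound (10 μM final) held in 0.1 M KH₂PO₄ pH 7.4 at 37 °C. Samples taken at 0 and 30 min, quenched with ice-cold acetonitrile, centrifuged, analysed by HPLC with fluorescence detection. Percent parent remaining relative to 0 min; mean ± SD, n = 3.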

A short description of series [9]: Selectivity ratio of GI50 for human PBL cells to GI50 for human DND41 cells incubated for 72 hrs by MTT assay. The essentials: as §3
The nature of series [10]: Selectivity ratio of GI50 for human PBL cells to GI50 for human CEM cells incubated for 72 hrs by MTT assay. It is filed as functional. The essentials: as §3
Series [11] can be described thus: Selectivity ratio of GI50 for PHA-stimulated human PBL cells to GI50 for human Jurkat cells incubated for 72 hrs by MTT assay. The essentials: (§4)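 Leukemia cells (CEM, DND-41, Jurkat) were grown in RPMI-1640 at 8×10³ cells/well and left 18 h. Donor PBL were gradient-separated, held overnight, and non-adherent cells set at 5×10^5 cells/mL with 2.5 µg/mL PHA. Both were exposed 72 h at 37 °C to graded compound concentrations, read by MTT. The ratio is PBL GI50 over leukemia GI50.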

The nature of series [12]: Selectivity ratio of GI50 for PHA-stimulated human PBL cells to GI50 for human DND41 cells incubated for 72 hrs by MTT assay. In outline:
as §4

The nature of series [13]: Selectivity ratio of GI50 for PHA-stimulated human PBL cells to GI50 for human CEM cells incubated for 72 hrs by MTT assay. The essentials: as §4

Each structure is given as a SMILES string.

As to `CCn1ccc2c3c(=O)cc(-c4ccccc4F)[nH]c3ccc21`, the GI50 in the series with Jurkat came out at 0.19 nM; in the series on HL-60, 0.17 nM; with RS4-11 it was 0.09 nM; in the series with MCF7, 247 nM; in the series on HeLa it was 1.2 nM; in the series on HT-29, 1.1 nM. The GI50 turned out to be 3.1 nM in the series on CCRF-CEM and 1.1 nM in series [3]. Moreover, the GI50 at 72 h was 28000 nM in [1] and 15200 nM in series [2]. This compound also had an IC50 against Tubulin of 960 nM. The inhibition on Tubulin (Bos taurus) worked out at 77%. The values for the Stability result in series [4], in [6] and in series [8] were “Unstable”, “Stable” and “Stable”, respectively. Further, in series [5], the half-life at 10 µM was found to be 11.4 min. The RatioGI50 in series [7], in series [9], in [10], in series [11], in [12] and in series [13] was 10000 - 30000 each time.
For `CCn1ccc2c3c(=O)cc(-c4ccccc4)[nH]c3ccc21`, the GI50 in the series on Jurkat stood at 0.5 nM; in the series on HL-60, 0.5 nM; in the series with RS4-11 it was 2 nM; with MCF7, 40 nM; with HeLa, 11 nM; in the series on HT-29, 32 nM. Also, the GI50 came to 14 nM in the series with CCRF-CEM and 4 nM in series [3]. The GI50 at 72 h in series [1] was above 100000 nM; in series [2], 7600 nM. The compound further returned an IC50 against Tubulin of 570 nM. On Tubulin (Bos taurus), this compound returned an inhibition of 73%. Further, the Stability result in [4] is recorded as “Unstable”; in [6] it was “Stable”; in series [8], “Stable”. For the same compound, the half-life at 10 µM in series [5] was 17.3 min. For the same compound, the RatioGI50 in series [7], in series [9], in series [10], in series [11], in series [12] and in series [13] was 10000 - 30000 each time.
